The source made the active and inactive calls. The calls are words filed in the database; no cut-off is given here. A value given as a limit tells only on which side of the number the result lay.

The target of one data set is T1, Melanin-concentrating hormone receptor 1 (Homo sapiens, UniProt Q99705). The data set can be described thus: Antagonist activity at human MCHR1 expressed in CHO cells assessed as inhibition of MCH-induced intracellular calcium release by FLIPR assay.
T1 sequence (Q99705 whole entry): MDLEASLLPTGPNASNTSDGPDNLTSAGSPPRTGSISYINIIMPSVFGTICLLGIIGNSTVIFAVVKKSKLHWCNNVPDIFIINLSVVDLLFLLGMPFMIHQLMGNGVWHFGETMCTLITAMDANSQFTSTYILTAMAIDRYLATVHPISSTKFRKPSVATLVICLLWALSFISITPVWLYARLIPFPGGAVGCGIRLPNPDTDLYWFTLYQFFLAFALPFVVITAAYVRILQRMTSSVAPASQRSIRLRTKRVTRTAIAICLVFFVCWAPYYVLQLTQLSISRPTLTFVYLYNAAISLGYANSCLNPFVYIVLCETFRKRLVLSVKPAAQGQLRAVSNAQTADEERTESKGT
Details: not given
Type of data set: functional, cell-based. The essentials: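 Agonist-induced intracellular calcium release measured by FLIPR in CHO cells stably expressing human MCH1R; antagonism taken as inhibition of the MCH-evoked signal.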
For `O=c1cc(OCc2ccc(Cl)cc2)ccn1-c1ccc(OCCN2CCCC2)cc1`, the IC50 was 17 nM.

In the case of `O=c1cc(OCc2ccc(F)cc2)ccn1-c1ccc(OCCN2CCCC2)cc1`, the concentration for half-maximal inhibition (IC50) worked out at 23 nM.

Regarding `CN1CCCC1COc1ccc(-n2ccc(OCc3ccccc3)cc2=O)cc1` (stereo not given), the IC50 came to 23 nM.

Turning to `CN(C)CCOc1ccc(-n2ccc(OCc3ccccc3)cc2=O)cc1`, the IC50 came to 18 nM.

Turning to `CC(C)N(CCOc1ccc(-n2ccc(OCc3ccccc3)cc2=O)cc1)C(C)C`, the IC50 was 22 nM.

As to `O=c1cc(OCc2ccccc2)ccn1-c1ccc(OCCN2CCCCC2)cc1`, the IC50 is 19 nM.

For `COc1ccc(COc2ccn(-c3ccc(OCCN4CCCC4)cc3)c(=O)c2)cc1`, the IC50 turned out to be 11 nM.

As to `O=c1cc(OCc2cccc(F)c2)ccn1-c1ccc(OCCN2CCCC2)cc1`, the IC50 is 22 nM.

As for `CCN(CC)CCOc1ccc(-n2ccc(OCc3ccccc3)cc2=O)cc1`, the IC50 was found to be 24 nM.

Take `O=c1cc(OCc2ccc3ccccc3c2)ccn1-c1ccc(OCCN2CCCC2)cc1`: the IC50 came out at 175 nM.

As for `O=c1cc(OCc2ccccc2F)ccn1-c1ccc(OCCN2CCCC2)cc1`, the IC50 was 30 nM.

In the case of `O=c1cc(OCc2ccc(C(F)(F)F)cc2)ccn1-c1ccc(OCCN2CCCC2)cc1`, the IC50 was 49 nM.

`O=c1cc(OCc2ccccc2)ccn1-c1ccc(OCCN2CCOCC2)cc1`: the IC50 is 34 nM.

The test system of another data set is Mus musculus. The data set can be described thus: Antiobese effect in diet-induced obese C57BL/6 mouse model assessed as loss of body weight at 3 mg/kg, po QD for 1.5 months. Type of data set: functional.
Details: not given
Put shortly: (§1)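 Established high-fat-fed DIO mice dosed orally once daily at 3, 10 or 30 mg/kg for 1.5 months, each dose given 1–2 h before dark period after daily food intake and body weight recording; body weight change at end of treatment versus vehicle controls, mean ± SEM.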
For the molecule `O=c1cc(OCc2ccc(F)cc2)ccn1-c1ccc(OCCN2CCCC2)cc1`, the Activity is listed as 4%.

Another data set relates to Mus musculus. Briefly: Suppression of spontaneous food intake in diet-induced obese C57BL/6 mouse model at 10 mg/kg, po after 24 hrs.
Details: not given
The data set is classed as functional. Put shortly: (§2)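 Established DIO mice on high-fat diet given a single oral dose (3, 10, 30 mg/kg) 1–2 h before dark onset, after recording daily intake and body weight; food intake measured 24 h post-dose versus vehicle group.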
For the molecule `O=c1cc(OCc2ccc(F)cc2)ccn1-c1ccc(OCCN2CCCC2)cc1`, the Activity amounted to 13%.

In the next data set the target is T1, Melanin-concentrating hormone receptor 1. The data set can be described thus: Displacement of [125I]MCH from human MCHR1 expressed in CHO cells by competition binding assay. Type of data set: cell-based.
Details: not given
The essentials: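 Competition binding against [¹²⁵I]-MCH radioligand on membranes from CHO cells expressing human MCH1R; IC50 values are means of two experiments.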
As for `O=c1cc(OCc2ccc(Cl)cc2)ccn1-c1ccc(OCCN2CCCC2)cc1`, the IC50 stood at 1.4 nM.

Take `O=c1cc(-c2ccc(F)cc2)ccn1-c1ccc(OCCN2CCCCC2)cc1`: the IC50 was over 1000 nM.

In the case of `CCN(CC)CCN(C(=O)OC)c1ccc(-n2ccc(OCc3ccccc3)cc2=O)cc1`, the IC50 is over 1000 nM.

On to `CN1CCCC1COc1ccc(-n2ccc(OCc3ccccc3)cc2=O)cc1` (stereo not given), for which the IC50 was 12 nM.

As for `CN(C)CC(C)(C)Oc1ccc(-n2ccc(OCc3ccccc3)cc2=O)cc1`, the IC50 amounted to 180 nM.

Molecule `CC(CN(C)C)Oc1ccc(-n2ccc(OCc3ccccc3)cc2=O)cc1` (stereo not given) gave an IC50 of 51 nM.

Take `CC(C)N(CCOc1ccc(-n2ccc(OCc3ccccc3)cc2=O)cc1)C(C)C`: the IC50 was determined as 5.1 nM.

`CN1CCCCC1COc1ccc(-n2ccc(OCc3ccccc3)cc2=O)cc1` (stereo not given) registered an IC50 of 18 nM.

In turn, `O=c1cc(OCc2cccc(F)c2)ccn1-c1ccc(OCCN2CCCC2)cc1` yielded a half-maximal inhibitory concentration (IC50) of 5.9 nM.

Molecule `CCN(CC)CCOc1ccc(-n2ccc(OCc3ccccc3)cc2=O)cc1` yielded an IC50 of 6.6 nM.

In the case of `O=c1cc(OCc2ccc3ccccc3c2)ccn1-c1ccc(OCCN2CCCC2)cc1`, the IC50 is 7.7 nM.

Take `O=c1cc(OCc2ccc(-c3ccccc3)cc2)ccn1-c1ccc(OCCN2CCCC2)cc1`: the IC50 stood at 640 nM.

In turn, `CN1CCC(Oc2ccc(-n3ccc(OCc4ccccc4)cc3=O)cc2)C1` (stereo not given) showed a 50% inhibitory concentration (IC50) of 18 nM.

`O=c1cc(OCc2ccccc2F)ccn1-c1ccc(OCCN2CCCC2)cc1` showed an IC50 of 8.7 nM.

As to `O=c1cc(OCc2ccc(C(F)(F)F)cc2)ccn1-c1ccc(OCCN2CCCC2)cc1`, the IC50 worked out at 6.7 nM.

Turning to `O=c1cc(OCc2ccccc2)ccn1-c1ccc(OCCN2CCOCC2)cc1`, the IC50 was determined as 24 nM.

In turn, `CCN(CC)CCN(C)c1ccc(-n2ccc(OCc3ccccc3)cc2=O)cc1` yielded an IC50 of 16 nM.

In the case of `O=c1cc(OCCOc2ccc(F)cc2)ccn1-c1ccc(OCCN2CCCC2)cc1`, the IC50 stood at 150 nM.

Turning to `O=c1cc(OCCc2ccc(F)cc2)ccn1-c1ccc(OCCN2CCCC2)cc1`, the IC50 turned out to be 650 nM.

In the case of `O=c1cc(Oc2ccc(F)cc2)ccn1-c1ccc(OCCN2CCCCC2)cc1`, the IC50 was over 1000 nM.

Turning to `O=c1cc(OCc2ccccc2Cl)ccn1-c1ccc(OCCN2CCCC2)cc1`, the IC50 stood at 12 nM.

System in the next data set: not listed separately
Briefly: Ratio of drug level in brain to plasma in Sprague-Dawley rat plasma at 10 mg/kg, po after 2 hrs.
Details: not given
The data set is classed as ADME, organism-based. Details: dose 10 mg/kg, route oral.
In the case of `O=c1cc(OCc2ccc(Cl)cc2)ccn1-c1ccc(OCCN2CCCC2)cc1`, the Kp at 2 h was 3.6.

As to `O=c1cc(OCc2ccc(F)cc2)ccn1-c1ccc(OCCN2CCCC2)cc1`, the Kp at 2 h came out at 2.4.

For `O=c1cc(OCc2ccccc2)ccn1-c1ccc(OCCN2CCCCC2)cc1`, the Kp at 2 h came to 3.8.

In the next data set the target is Voltage-gated inwardly rectifying potassium channel KCNH2 (Homo sapiens, UniProt Q12809). Briefly: Displacement of [35S]N-[(4R)-10-[(2R)-6-cyano-1,2,3,4-tetrahydro-2-naphthyl]-3,4-dihydro-4-hydroxyspiro[2H-1-benzopyran-2,40-piperidin]-6-yl]methanesulfonamide from human ERG expressed in HEK293 cells.
Voltage-gated inwardly rectifying potassium channel KCNH2, sequence (Q12809 whole entry): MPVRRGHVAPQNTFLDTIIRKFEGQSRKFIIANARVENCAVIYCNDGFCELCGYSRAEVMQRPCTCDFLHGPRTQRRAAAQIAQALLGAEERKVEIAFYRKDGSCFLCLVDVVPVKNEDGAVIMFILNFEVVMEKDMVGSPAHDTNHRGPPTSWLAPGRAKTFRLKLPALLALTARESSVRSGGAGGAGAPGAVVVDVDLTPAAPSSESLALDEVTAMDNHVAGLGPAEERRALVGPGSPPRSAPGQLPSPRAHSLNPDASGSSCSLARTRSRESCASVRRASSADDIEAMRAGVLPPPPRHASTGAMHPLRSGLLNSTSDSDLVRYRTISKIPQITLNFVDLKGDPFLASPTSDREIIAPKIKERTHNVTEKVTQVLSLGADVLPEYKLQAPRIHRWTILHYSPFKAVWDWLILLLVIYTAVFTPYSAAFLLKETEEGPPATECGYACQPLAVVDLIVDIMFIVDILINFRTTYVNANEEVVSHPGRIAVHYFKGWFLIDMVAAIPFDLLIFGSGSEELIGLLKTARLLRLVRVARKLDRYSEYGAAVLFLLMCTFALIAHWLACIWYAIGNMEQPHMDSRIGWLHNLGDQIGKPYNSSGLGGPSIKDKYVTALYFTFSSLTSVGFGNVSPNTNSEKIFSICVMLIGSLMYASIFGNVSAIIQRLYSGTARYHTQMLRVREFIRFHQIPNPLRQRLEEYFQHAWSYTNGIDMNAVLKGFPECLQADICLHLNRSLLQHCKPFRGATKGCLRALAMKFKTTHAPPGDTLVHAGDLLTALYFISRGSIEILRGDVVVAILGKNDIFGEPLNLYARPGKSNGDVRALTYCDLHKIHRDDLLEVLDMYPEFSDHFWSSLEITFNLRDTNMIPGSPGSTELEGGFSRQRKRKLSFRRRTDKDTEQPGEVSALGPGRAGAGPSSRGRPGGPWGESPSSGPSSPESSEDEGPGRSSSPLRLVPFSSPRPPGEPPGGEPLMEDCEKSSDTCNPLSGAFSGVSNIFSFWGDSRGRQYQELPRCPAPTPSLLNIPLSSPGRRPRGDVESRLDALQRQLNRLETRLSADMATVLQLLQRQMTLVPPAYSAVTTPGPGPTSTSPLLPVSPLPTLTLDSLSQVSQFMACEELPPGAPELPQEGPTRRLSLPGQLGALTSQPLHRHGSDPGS
Details: not given
`CN(C)CCOc1ccc(-n2ccc(OCc3ccccc3)cc2=O)cc1` displayed an IC50 of over 10000 nM.

Molecule `CCN(CC)CCOc1ccc(-n2ccc(OCc3ccccc3)cc2=O)cc1` returned an IC50 of 9800 nM.

`CN1CCC(Oc2ccc(-n3ccc(OCc4ccccc4)cc3=O)cc2)C1` (stereo not given) registered an IC50 of over 10000 nM.

`O=c1cc(OCc2ccccc2F)ccn1-c1ccc(OCCN2CCCC2)cc1` returned an IC50 of 4300 nM.

`O=c1cc(OCc2ccccc2)ccn1-c1ccc(OCCN2CCOCC2)cc1`: the IC50 was over 10000 nM.

`CCN(CC)CCN(C)c1ccc(-n2ccc(OCc3ccccc3)cc2=O)cc1` showed an IC50 of 1700 nM.

The next data set concerns Mus musculus. The data set can be described thus: Antiobese effect in diet-induced obese C57BL/6 mouse model assessed as loss of body weight at 10 mg/kg, po QD for 1.5 months. The data set is classed as functional.
Details: not given
Put shortly:
as §1
On to `O=c1cc(OCc2ccc(F)cc2)ccn1-c1ccc(OCCN2CCCC2)cc1`, for which the Activity came to 11%.

System in the next data set: not listed separately
Briefly: Drug level in Sprague-Dawley rat cerebrospinal fluid at 10 mg/kg, po after 2 hrs. Type of data set: ADME, organism-based. Details: dose 10 mg/kg, route oral. The note with it: read-out: Drug uptake.
On to `O=c1cc(OCc2ccc(Cl)cc2)ccn1-c1ccc(OCCN2CCCC2)cc1`, for which the concentration at 2 h is 10 nM.

As for `O=c1cc(OCc2ccc(F)cc2)ccn1-c1ccc(OCCN2CCCC2)cc1`, the concentration at 2 h stood at 55 nM.

Another data set concerns Mus musculus. The data set can be described thus: Suppression of spontaneous food intake in diet-induced obese C57BL/6 mouse model at 30 mg/kg, po after 24 hrs. The data set is classed as functional.
Details: not given
The essentials:
as §2
Molecule `O=c1cc(OCc2ccc(F)cc2)ccn1-c1ccc(OCCN2CCCC2)cc1` came in with an Activity of 19%.

With `CN(C)CC1CCc2cc(NC(=O)c3ccc(-c4ccc(F)cc4)cc3)ccc2C1` (stereo not given), the outcome was Active.

The test system of the next data set is Mus musculus. Briefly: Suppression of spontaneous food intake in diet-induced obese C57BL/6 mouse model treated orally chronic administration QD for 1.5 months after 24 hrs. Type of data set: functional, organism-based.
Details: not given
For the molecule `O=c1cc(OCc2ccc(F)cc2)ccn1-c1ccc(OCCN2CCCC2)cc1`, the Activity entry is “Dose-dependent effect”.

The subject of a further data set is Mus musculus. The data set can be described thus: Suppression of spontaneous food intake in diet-induced obese C57BL/6 mouse model treated orally after 24 hrs. The data set is classed as functional, organism-based.
Details: not given
The essentials: as §2
As to `O=c1cc(OCc2ccc(F)cc2)ccn1-c1ccc(OCCN2CCCC2)cc1`, the Activity result is “Dose-dependent effect”.

System in another data set: not listed separately
The data set can be described thus: Drug level in Sprague-Dawley rat plasma at 10 mg/kg, po after 2 hrs. The note with it: read-out: Drug uptake. Set-up: dose 10 mg/kg, route oral. Type of data set: ADME, organism-based.
Regarding `O=c1cc(OCc2ccc(Cl)cc2)ccn1-c1ccc(OCCN2CCCC2)cc1`, the concentration at 2 h worked out at 470 nM.

Take `O=c1cc(OCc2ccc(F)cc2)ccn1-c1ccc(OCCN2CCCC2)cc1`: the concentration at 2 h came to 1000 nM.

For `O=c1cc(OCc2ccccc2)ccn1-c1ccc(OCCN2CCCCC2)cc1`, the concentration at 2 h worked out at 200 nM.

In the next data set the test system is Mus musculus. Briefly: Antiobese effect in diet-induced obese C57BL/6 mouse model assessed as loss of body weight at 30 mg/kg, po QD for 1.5 months. The data set is classed as functional.
Details: not given
The essentials: as §1
As to `O=c1cc(OCc2ccc(F)cc2)ccn1-c1ccc(OCCN2CCCC2)cc1`, the Activity stood at 21%.

A further data set concerns Mus musculus. The data set can be described thus: Suppression of spontaneous food intake in diet-induced obese C57BL/6 mouse model at 3 mg/kg, po after 24 hrs. The data set is classed as functional.
Details: not given
The essentials:
as §2
With `O=c1cc(OCc2ccc(F)cc2)ccn1-c1ccc(OCCN2CCCC2)cc1`, the Activity came to 6%.

A further data set relates to Brain. The data set can be described thus: Drug level in Sprague-Dawley rat brain measured per gram of tissue at 10 mg/kg, po after 2 hrs. The data set is classed as ADME, organism-based. The note with it: in vivo. Set-up: dose 10 mg/kg, route oral.
`O=c1cc(OCc2ccc(Cl)cc2)ccn1-c1ccc(OCCN2CCCC2)cc1` yielded a Drug uptake of 1.67 nmol/g.

As for `O=c1cc(OCc2ccc(F)cc2)ccn1-c1ccc(OCCN2CCCC2)cc1`, the Drug uptake amounted to 2.4 nmol/g.

For the molecule `O=c1cc(OCc2ccccc2)ccn1-c1ccc(OCCN2CCCCC2)cc1`, the Drug uptake came to 0.76 nmol/g.

(Values after ChEMBL document CHEMBL1641472, “Discovery of novel phenylpyridone derivatives as potent and selective MCH1R antagonists” (Bioorg Med Chem, 2011).)
